Assay results: ChEMBL document CHEMBL3286180, “Efficacious inhaled PDE4 inhibitors with low emetic potential and long duration of action for the treatment of COPD” (J Med Chem, 2014)
Converted amounts (≈) assume the structure as drawn. Blank lines part the entries; values can stand above or below the compound they belong to. The source made the active and inactive calls. No cut-off for these calls is given here.

How the values were obtained:
Rattus norvegicus [1] = assay: Antiinflammatory activity in Sprague-Dawley rat assessed as inhibition of LPS-induced bronchoalveolar lavage neutrophils at 0.01 to 0.1 mg/ml, inhalation administered as nebulized suspension; assay type: functional, organism-based
In short: (§1)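 Rats were given the compound as an aqueous nebulized aerosol by nose-only inhalation 30 min before LPS challenge. Dose is expressed as mg/mL nebulizer concentration. Lung neutrophilia was the readout, and terminal lung concentration (nM) was measured. Groups held 8−10 animals per treatment.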

[2] = Half life in rat at 1 mg/kg, it; assay type: ADME, organism-based; parameters: dose 1 mg/kg, route endotracheal; conditions: in vivo, inhaled or intranasal
In short: (§2)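 Rat pharmacokinetics were run at 1 mg/kg, given iv or by intratracheal instillation, with 2−3 animals per study.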

Rattus norvegicus [3] = assay: (§3) Half life in rat at 1 mg/kg, iv; assay type: ADME, organism-based; parameters: dose 1 mg/kg, route intravenous; conditions: in vivo; in short: as §2
Rattus norvegicus [4] = assay: (§4) Volume of distribution at steady state in rat at 1 mg/kg, iv; assay type: ADME, organism-based; parameters: dose 1 mg/kg, route intravenous; conditions: in vivo
Rattus norvegicus [5] = assay: Antiinflammatory activity in Sprague-Dawley rat assessed as inhibition of LPS-induced bronchoalveolar lavage neutrophils measured as LPS duration at 0.03 to 3 mg/ml, inhalation administered as nebulized suspension; assay type: functional, organism-based
In short: (§5)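 Duration protocol: rats received a nose-only inhalation of nebulized aqueous compound solution 12 h before LPS challenge. Dose is expressed as mg/mL nebulizer concentration. Readout was LPS-induced pulmonary neutrophilia, with terminal lung concentration (nM) measured. Groups held 8−10 animals per treatment.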

PBMC = assay: Antiinflammatory activity in human PBMC assessed as inhibition of LPS-induced TNFalpha production after 20 hrs by fluorescence linked immunosorbant assay; assay type: functional, cell-based
[6] = Fraction unbound in human plasma; assay type: ADME, cell-free
[7] = Intrinsic clearance in human liver microsomes; assay type: ADME; conditions: read-out: CLH
[8] = molecular target: 3',5'-cyclic-AMP phosphodiesterase 4B (Homo sapiens, UniProt Q07343); assay: Inhibition of human recombinant PDE4B using [3H]cAMP by packard topcount scintillation counting analysis
Sequence of 3',5'-cyclic-AMP phosphodiesterase 4B (Q07343 whole entry): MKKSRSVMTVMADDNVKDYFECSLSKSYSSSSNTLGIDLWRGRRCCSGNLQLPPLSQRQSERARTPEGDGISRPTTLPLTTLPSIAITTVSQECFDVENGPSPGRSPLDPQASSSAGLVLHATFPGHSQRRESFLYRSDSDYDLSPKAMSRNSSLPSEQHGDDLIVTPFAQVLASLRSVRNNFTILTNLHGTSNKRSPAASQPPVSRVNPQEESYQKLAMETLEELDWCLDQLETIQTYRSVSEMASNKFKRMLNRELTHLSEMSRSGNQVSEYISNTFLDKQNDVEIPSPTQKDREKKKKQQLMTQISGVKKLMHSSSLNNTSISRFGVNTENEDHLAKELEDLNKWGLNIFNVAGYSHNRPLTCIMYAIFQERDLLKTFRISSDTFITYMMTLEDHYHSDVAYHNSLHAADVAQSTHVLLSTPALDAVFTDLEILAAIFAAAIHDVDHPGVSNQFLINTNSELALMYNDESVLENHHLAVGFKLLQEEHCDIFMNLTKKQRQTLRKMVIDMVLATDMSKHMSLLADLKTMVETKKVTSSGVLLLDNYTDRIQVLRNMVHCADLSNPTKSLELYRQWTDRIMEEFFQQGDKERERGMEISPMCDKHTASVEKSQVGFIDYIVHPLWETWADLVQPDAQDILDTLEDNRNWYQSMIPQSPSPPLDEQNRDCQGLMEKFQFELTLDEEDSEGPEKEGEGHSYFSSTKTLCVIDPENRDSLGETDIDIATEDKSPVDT

Rattus norvegicus [9] = assay: Antiinflammatory activity in Sprague-Dawley rat assessed as inhibition of LPS-induced bronchoalveolar lavage neutrophils up to 350 nM, inhalation administered as nebulized […] treated 12 hr before LPS challenge; assay type: functional, organism-based; in short: as §5
Blood [10] = assay: tissue or blood; conditions: Rattus norvegicus, 20 h, read-out: pIC50 (converted)
[11] = Aqueous solubility of the compound at pH 7.4; assay type: physicochemical; conditions: aqueous medium
Rattus norvegicus [12] = assay: Antiinflammatory activity in Sprague-Dawley rat assessed as inhibition of LPS-induced bronchoalveolar lavage neutrophils at 0.03 mg/ml, inhalation administered as nebulized suspension; assay type: functional, organism-based; in short: as §1
Blood [13] = assay: Antiinflammatory activity in human whole blood assessed as inhibition of LPS-induced TNFalpha production after 20 hrs by ELISA; assay type: functional, tissue-based
[14] = as §3; assay type: ADME, organism-based; parameters: dose 1 mg/kg, route intravenous; conditions: in vivo; in short: as §2
[15] = as §4; assay type: ADME, organism-based; parameters: dose 1 mg/kg, route intravenous; conditions: in vivo, read-out: Vdss
Cytochrome P450 2C19 = Cytochrome P450 2C19 (Homo sapiens, UniProt P33261); assay: Inhibition of CYP2C19 (unknown origin); assay type: ADME
Sequence of Cytochrome P450 2C19 (P33261 whole entry): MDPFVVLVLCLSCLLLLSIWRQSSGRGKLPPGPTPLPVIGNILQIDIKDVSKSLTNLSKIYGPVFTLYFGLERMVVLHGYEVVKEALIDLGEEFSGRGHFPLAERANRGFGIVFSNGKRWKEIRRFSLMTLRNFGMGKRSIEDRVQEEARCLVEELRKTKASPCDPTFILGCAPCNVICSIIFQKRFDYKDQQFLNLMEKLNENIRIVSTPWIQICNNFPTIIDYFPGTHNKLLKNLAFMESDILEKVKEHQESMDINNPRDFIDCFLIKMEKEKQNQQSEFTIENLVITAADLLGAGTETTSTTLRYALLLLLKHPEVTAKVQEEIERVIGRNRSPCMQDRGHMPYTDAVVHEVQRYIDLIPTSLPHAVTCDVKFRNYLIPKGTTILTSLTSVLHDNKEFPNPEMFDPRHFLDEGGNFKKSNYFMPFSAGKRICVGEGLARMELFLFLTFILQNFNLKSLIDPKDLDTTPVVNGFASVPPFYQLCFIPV

[16] = molecular target: Voltage-gated inwardly rectifying potassium channel KCNH2 (Homo sapiens, UniProt Q12809); assay: Inhibition of human ERG
Sequence of Voltage-gated inwardly rectifying potassium channel KCNH2 (Q12809 whole entry): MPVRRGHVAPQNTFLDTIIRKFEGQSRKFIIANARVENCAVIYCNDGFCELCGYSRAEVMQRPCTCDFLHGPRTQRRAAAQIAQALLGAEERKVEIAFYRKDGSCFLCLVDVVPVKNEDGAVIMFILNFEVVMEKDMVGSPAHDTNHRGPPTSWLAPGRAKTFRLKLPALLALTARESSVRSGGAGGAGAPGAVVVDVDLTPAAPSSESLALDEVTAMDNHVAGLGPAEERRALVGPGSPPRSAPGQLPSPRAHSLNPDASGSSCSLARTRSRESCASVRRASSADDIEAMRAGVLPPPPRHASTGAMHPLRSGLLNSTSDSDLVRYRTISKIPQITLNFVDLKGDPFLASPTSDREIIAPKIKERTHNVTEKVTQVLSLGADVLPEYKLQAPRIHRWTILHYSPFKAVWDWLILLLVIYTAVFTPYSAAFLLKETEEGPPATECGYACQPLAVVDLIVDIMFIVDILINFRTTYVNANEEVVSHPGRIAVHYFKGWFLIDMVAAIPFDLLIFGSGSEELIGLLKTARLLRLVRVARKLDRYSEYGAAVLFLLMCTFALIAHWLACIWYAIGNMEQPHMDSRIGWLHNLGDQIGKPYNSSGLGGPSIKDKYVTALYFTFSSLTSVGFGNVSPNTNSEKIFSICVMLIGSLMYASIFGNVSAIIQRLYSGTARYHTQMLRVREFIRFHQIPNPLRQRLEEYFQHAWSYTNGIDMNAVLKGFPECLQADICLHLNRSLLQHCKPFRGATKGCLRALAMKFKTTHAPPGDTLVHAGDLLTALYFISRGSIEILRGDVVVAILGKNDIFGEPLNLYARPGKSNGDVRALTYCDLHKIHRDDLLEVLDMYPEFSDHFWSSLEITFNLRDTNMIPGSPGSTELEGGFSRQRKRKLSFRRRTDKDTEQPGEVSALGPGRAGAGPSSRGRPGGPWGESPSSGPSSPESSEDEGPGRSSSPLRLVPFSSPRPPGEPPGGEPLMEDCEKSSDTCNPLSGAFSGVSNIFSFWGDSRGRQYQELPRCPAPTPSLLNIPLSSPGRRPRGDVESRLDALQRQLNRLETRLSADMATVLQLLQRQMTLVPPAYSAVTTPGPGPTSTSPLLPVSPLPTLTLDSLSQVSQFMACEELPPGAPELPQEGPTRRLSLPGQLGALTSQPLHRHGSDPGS

Rattus norvegicus [17] = assay: Antiinflammatory activity in Sprague-Dawley rat assessed as inhibition of LPS-induced bronchoalveolar lavage neutrophils at 0.01 mg/ml, inhalation administered as nebulized suspension; assay type: functional; in short: as §1
[18] = Fraction unbound in rat plasma; assay type: ADME, cell-free
[19] = Intrinsic clearance in rat hepatocytes measured per 10^6 cells; assay type: ADME, cell-based, Hepatocyte; conditions: read-out: CLH
CYP (isoform not stated) = assay: Time dependent inhibition of CYP (unknown origin) at 50 uM; assay type: ADME; conditions: human; read-out: TDI
Rattus norvegicus [20] = assay: Antiinflammatory activity in Sprague-Dawley rat assessed as inhibition of LPS-induced bronchoalveolar lavage neutrophils measured as LPS duration at 0.1 mg/ml, inhalation administered as nebulized suspension; assay type: functional, organism-based; in short: as §5
Rattus norvegicus [21] = assay: Antiinflammatory activity in Sprague-Dawley rat assessed as inhibition of LPS-induced bronchoalveolar lavage neutrophils at 0.1 mg/ml, inhalation administered as nebulized suspension; assay type: functional, organism-based; in short: as §1
[22] = Clearance in rat at 1 mg/kg, iv; assay type: ADME, organism-based; parameters: dose 1 mg/kg, route intravenous; conditions: in vivo; in short: as §2
Rattus norvegicus [23] = assay: Antiinflammatory activity in Sprague-Dawley rat assessed as inhibition of LPS-induced bronchoalveolar lavage neutrophils measured as LPS duration at 0.01 mg/ml, inhalation administered as nebulized suspension; assay type: functional, organism-based; conditions: 0.1 mg/ml, in the assay text read “0.1 mg/ml” for “0.01 mg/ml”; in short: as §5
Cytochrome P450 3A4 = Cytochrome P450 3A4 (Homo sapiens, UniProt P08684); assay: Inhibition of CYP3A4 (unknown origin); assay type: ADME
Sequence of Cytochrome P450 3A4 (P08684 whole entry): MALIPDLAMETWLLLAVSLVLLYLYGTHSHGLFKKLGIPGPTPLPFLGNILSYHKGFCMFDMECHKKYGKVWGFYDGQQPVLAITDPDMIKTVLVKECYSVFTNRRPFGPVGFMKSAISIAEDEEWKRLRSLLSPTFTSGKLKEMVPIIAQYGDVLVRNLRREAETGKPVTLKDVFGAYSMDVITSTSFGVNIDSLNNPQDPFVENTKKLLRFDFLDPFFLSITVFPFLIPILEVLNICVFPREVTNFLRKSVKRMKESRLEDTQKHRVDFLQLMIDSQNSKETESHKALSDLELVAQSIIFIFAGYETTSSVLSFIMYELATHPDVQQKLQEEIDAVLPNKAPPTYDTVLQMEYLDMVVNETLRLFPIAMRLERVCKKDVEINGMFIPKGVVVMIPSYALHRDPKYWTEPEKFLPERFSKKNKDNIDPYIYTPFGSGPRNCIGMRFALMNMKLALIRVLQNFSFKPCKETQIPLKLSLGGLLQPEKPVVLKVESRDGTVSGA

Cytochrome P450 2D6 = Cytochrome P450 2D6 (Homo sapiens, UniProt P10635); assay: Inhibition of CYP2D6 (unknown origin); assay type: ADME
Sequence of Cytochrome P450 2D6 (P10635 whole entry): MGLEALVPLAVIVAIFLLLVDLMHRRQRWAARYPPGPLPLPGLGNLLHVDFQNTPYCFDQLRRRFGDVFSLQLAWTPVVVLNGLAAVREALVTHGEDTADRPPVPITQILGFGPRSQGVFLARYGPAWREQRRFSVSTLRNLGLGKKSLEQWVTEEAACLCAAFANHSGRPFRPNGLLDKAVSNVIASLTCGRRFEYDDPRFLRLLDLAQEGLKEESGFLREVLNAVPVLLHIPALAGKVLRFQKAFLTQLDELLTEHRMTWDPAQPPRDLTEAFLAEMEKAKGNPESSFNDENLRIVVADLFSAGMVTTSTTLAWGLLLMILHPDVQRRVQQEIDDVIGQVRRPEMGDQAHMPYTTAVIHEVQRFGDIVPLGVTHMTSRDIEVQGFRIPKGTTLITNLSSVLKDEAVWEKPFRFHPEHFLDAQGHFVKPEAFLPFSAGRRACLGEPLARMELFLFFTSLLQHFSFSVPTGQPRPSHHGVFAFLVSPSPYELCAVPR

Cytochrome P450 2C9 = Cytochrome P450 2C9 (Homo sapiens, UniProt P11712); assay: Inhibition of CYP2C9 (unknown origin); assay type: ADME
Sequence of Cytochrome P450 2C9 (P11712 whole entry): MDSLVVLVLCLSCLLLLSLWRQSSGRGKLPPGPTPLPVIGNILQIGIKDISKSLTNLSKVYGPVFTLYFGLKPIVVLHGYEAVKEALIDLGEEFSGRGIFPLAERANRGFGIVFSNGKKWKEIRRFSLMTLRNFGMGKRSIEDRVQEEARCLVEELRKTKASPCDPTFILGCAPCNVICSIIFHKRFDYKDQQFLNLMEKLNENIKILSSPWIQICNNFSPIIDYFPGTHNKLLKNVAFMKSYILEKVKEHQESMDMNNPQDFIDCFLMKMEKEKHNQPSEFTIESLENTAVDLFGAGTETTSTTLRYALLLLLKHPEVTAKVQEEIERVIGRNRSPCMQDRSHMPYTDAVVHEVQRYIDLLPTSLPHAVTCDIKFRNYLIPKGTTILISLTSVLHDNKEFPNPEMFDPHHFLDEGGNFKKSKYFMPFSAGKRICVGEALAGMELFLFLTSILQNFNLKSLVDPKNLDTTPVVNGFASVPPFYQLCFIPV

[24] = Lipophilicity, log D of the compound; assay type: physicochemical; conditions: octanol/water
Rattus norvegicus [25] = assay: Apparent volume of distribution in rat at 1 mg/kg, iv; assay type: ADME, organism-based; parameters: dose 1 mg/kg, route intravenous; conditions: in vivo; in short: as §2

half-life [2]: 8.1 h
t1/2 (Rattus norvegicus [3]): 14.9 h
Vdss (Rattus norvegicus [4]): 0.75 L/kg
fraction unbound [6]: 0.015
microsomal CLint [7]: > 150 µL/min/mg
IC50 [8]: < 0.01 nM
IC50 (Blood [10]): 0.251 nM
solubility [11]: 1.2 µM (≈ 0.622 µg/mL)
IC50 (Blood [13]): 0.316 nM
SMILES: COc1cccc(Nc2c(C(N)=O)cnc3c(C)cc(S(=O)(=O)c4cccc(C(=O)N(C)C)c4)cc23)c1 [GSK-256066]
inhibition (Rattus norvegicus [1]): inactive
inhibition (Rattus norvegicus [5]): Active
IC50 (PBMC): 0.00316 nM
inhibition (Rattus norvegicus [9]): inactive
inhibition (Rattus norvegicus [12]): Active

half-life [14]: 13 h
Vd [15]: 2.6 L/kg
IC50 (Cytochrome P450 2C19): 6310 nM
fraction unbound [18]: 0.1
hepatocyte CLint [19]: 120 µL/min/1e6 cells
inhibition at 50 µM (CYP (isoform not stated)): 73%
fraction unbound [6]: 0.056
clearance [22]: 69 mL/min/kg
microsomal CLint [7]: > 150 µL/min/mg
IC50 (Cytochrome P450 3A4): 501 nM
IC50 (Cytochrome P450 2D6): > 10000 nM
IC50 (Cytochrome P450 2C9): 251 nM
logD [24]: 3.1
solubility [11]: 250 µM (≈ 161 µg/mL)
Vz/F (Rattus norvegicus [25]): 76 L/kg
SMILES: Cc1cc(C(=O)N[C@H]2CC[C@@H](NC(=O)c3cc(F)cnc3Oc3cccc(-c4ccc(O)cc4CN4CCOCC4)c3)CC2)nn1C
IC50 [16]: 31600 nM
inhibition (INH) (Rattus norvegicus [17]): 37%
IC50 (PBMC): 0.0631 nM
inhibition (Rattus norvegicus [20]): Active
inhibition (Rattus norvegicus [21]): Active
inhibition (Rattus norvegicus [23]): Active
